According to ChEMBL document CHEMBL3997779, “Rhodamine B conjugates of triterpenoic acids are cytotoxic mitocans even at nanomolar concentrations” (Eur J Med Chem, 2017):
Calls of active or inactive are those of the source.

Experiments:
518A2 = experiment: Cytotoxicity against human 518A2 cells after 96 hrs by SRB assay; format: functional, cell-based; conditions: 518A2, 96 h
Summary of the method: (§1)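 EC50 from sulforhodamine B assay after 96 h exposure. Each value is averaged from three independent experiments, each run in triplicate, with 95% confidence interval. Assay cut-off 30 µM.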

NIH3T3 = experiment: Cytotoxicity against mouse NIH/3T3 cells after 96 hrs by SRB assay; format: cell-based; conditions: NIH3T3, 96 h; summary of the method: as §1
HT-29 = experiment: Cytotoxicity against human HT-29 cells after 96 hrs by SRB assay; format: functional, cell-based; conditions: HT-29, 96 h; summary of the method: as §1
A2780 [1] = experiment: Cytotoxicity against human A2780 cells after 96 hrs by SRB assay; format: functional, cell-based; conditions: A2780, 96 h; summary of the method: as §1
8505C = experiment: Cytotoxicity against human 8505C cells after 96 hrs by SRB assay; format: functional, cell-based; summary of the method: as §1
A549 = experiment: Cytotoxicity against human A549 cells after 96 hrs by SRB assay; format: functional, cell-based; conditions: A549, 96 h; summary of the method: as §1
MCF7 = experiment: Cytotoxicity against human MCF7 cells after 96 hrs by SRB assay; format: functional, cell-based; conditions: MCF7, 96 h; summary of the method: as §1
[2] = Selectivity factor, ratio of EC50 for mouse NIH/3T3 cells to EC50 for human A2780 cells
A2780 [3] = experiment: Induction of morphological changes in human A2780 cells at 0.1 uM after 24 hrs by rhodamine 123/Hoechst 33342 staining-based fluorescence microscopic method; format: functional, cell-based
Summary of the method: (§2)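 Approx. 800,000 A2780 cells grown 24 h in 25 cm² flasks. Medium then replaced with compound-containing medium at 0.1 µM, or blank medium as control, for 24 h. Cells collected, centrifuged at 1200 rpm and 4 °C, and washed in PBS. Live cells stained with Hoechst 33342 (DNA) and rhodamine 123 (mitochondria), then imaged by fluorescence and light microscopy.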

A2780 [4] = experiment: Induction of apoptosis in human A2780 cells at 0.1 to 0.4 uM after 24 hrs by annexin V/propidium iodide staining-based flow cytometric method relative to control; format: functional, cell-based
Summary of the method: (§3)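 A2780 cells treated at 0.1 µM, and at up to 0.4 µM, compared with untreated control. Stained with annexin V/propidium iodide and quantified by FACS.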

[5] = Drug uptake in mitochondria of human A2780 cells at 0.1 uM after 24 hrs by fluorescence and light microscopy; format: ADME; summary of the method: as §2
A2780 [6] = experiment: Induction of necrosis in human A2780 cells at 0.1 uM after 24 hrs by annexin V/propidium iodide staining-based flow cytometric method relative to control; format: functional, cell-based; summary of the method: as §3

Compound | EC50 (518A2) [nM] | EC50 (NIH3T3) [nM] | EC50 (HT-29) [nM] | EC50 (A2780 [1]) [nM] | EC50 (8505C) [nM] | EC50 (A549) [nM] | EC50 (MCF7) [nM] | Ratio EC50 [2] | Activity (A2780 [3]) | Activity (A2780 [4]) | Drug uptake [5] | Activity (A2780 [6])
C[C@H]1[C@H](C)CC[C@]2(C(=O)O)CC[C@]3(C)C(=CC[C@@H]4[C@@]5(C)CC[C@H](O)C(C)(C)[C@@H]5CC[C@]43C)[C@H]12 [URSOLIC ACID] | 14700 | 18700 |  |  |  |  |  |  |  |  |  | 
CC(=O)O[C@H]1CC[C@]2(C)[C@H]3CC=C4[C@@H]5[C@@H](C)[C@H](C)CC[C@]5(C(=O)N5CCNCC5)CC[C@@]4(C)[C@]3(C)CC[C@H]2C1(C)C | 2600 | 2100 | 1900 | 2100 | 3500 | 3200 | 2000 |  |  |  |  | 
CC1(C)CC[C@]2(C(=O)O)CC[C@]3(C)C(=CC[C@@H]4[C@@]5(C)C[C@@H](O)[C@H](O)C(C)(C)[C@@H]5CC[C@]43C)[C@@H]2C1 [MASLINIC ACID] | 13700 | 21100 | 28800 | 19500 | 17000 | 23400 | > 30000 |  |  |  |  | 
CCN(CC)c1ccc2c(-c3ccccc3C(=O)N3CCN(C(=O)[C@]45CCC(C)(C)C[C@H]4C4=CC[C@@H]6[C@@]7(C)C[C@@H](OC(C)=O)[C@H](OC(C)=O)C(C)(C)[C@@H]7CC[C@@]6(C)[C@]4(C)CC5)CC3)c3ccc(=[N+](CC)CC)cc-3oc2c1.[Cl-] | 11 | 334 | 57 | 7 |  | 186 | 28 | 50 | inactive | inactive | Active | Active
C=C(C)[C@@H]1CC[C@]2(C(=O)N3CCN(C(=O)c4ccccc4-c4c5ccc(=[N+](CC)CC)cc-5oc5cc(N(CC)CC)ccc45)CC3)CC[C@]3(C)[C@H](CC[C@@H]4[C@@]5(C)CC[C@H](OC(C)=O)C(C)(C)[C@@H]5CC[C@]43C)[C@@H]12 | 46 | 208 | 151 | 50 | 62 | 176 | 81 |  |  |  |  | 
CC1(C)[C@@H](O)CC[C@]2(C)[C@H]3C(=O)C=C4[C@@H]5C[C@@](C)(C(=O)O)CC[C@]5(C)CC[C@@]4(C)[C@]3(C)CC[C@@H]12 [ENOXOLONE] | > 30000 | 18700 | > 30000 | > 30000 | > 30000 | > 30000 | > 30000 |  |  |  |  | 
CC(=O)[C@@H]1CC[C@]2(C(=O)O)CC[C@]3(C)[C@H](CC[C@@H]4[C@@]5(C)CC[C@H](O)C(C)(C)[C@@H]5CC[C@]43C)[C@@H]12 [PLATANIC ACID] | > 30000 |  | > 30000 | > 30000 | > 30000 | > 30000 | > 30000 |  |  |  |  | 
CC1(C)CC[C@]2(C(=O)O)CC[C@]3(C)C(=CC[C@@H]4[C@@]5(C)CC[C@H](O)C(C)(C)[C@@H]5CC[C@]43C)[C@@H]2C1 [OLEANOLIC_ACID] | > 30000 | > 30000 | > 30000 |  | > 30000 | > 30000 | > 30000 |  |  |  |  | 
CC(=O)O[C@H]1CC[C@]2(C)[C@H]3CC=C4[C@@H]5CC(C)(C)CC[C@]5(C(=O)N5CCNCC5)CC[C@@]4(C)[C@]3(C)CC[C@H]2C1(C)C | 2700 | 1700 | 1300 | 1700 | 3800 | 2300 | 1700 |  |  |  |  | 
CC(=O)O[C@@H]1C[C@]2(C)[C@H]3CC=C4[C@@H]5CC(C)(C)CC[C@]5(C(=O)N5CCNCC5)CC[C@@]4(C)[C@]3(C)CC[C@H]2C(C)(C)[C@H]1OC(C)=O |  | 3200 | 1600 | 1900 |  | 1500 | 1000 |  |  |  |  | 
CCN(CC)c1ccc2c(-c3ccccc3C(=O)N3CCN(C(=O)[C@]45CCC(C)(C)C[C@H]4C4=CC[C@@H]6[C@@]7(C)CC[C@H](OC(C)=O)C(C)(C)[C@@H]7CC[C@@]6(C)[C@]4(C)CC5)CC3)c3ccc(=[N+](CC)CC)cc-3oc2c1 | 43 | 137 | 91 | 32 | 45 | 120 | 62 |  |  |  |  | 
C=C(C)[C@@H]1CC[C@]2(C(=O)O)CC[C@]3(C)[C@H](CC[C@@H]4[C@@]5(C)CC[C@H](O)C(C)(C)[C@@H]5CC[C@]43C)[C@@H]12 [BETULINIC ACID] | 9400 | 16100 |  |  |  |  |  |  |  |  |  | 
CCN(CC)c1ccc2c(-c3ccccc3C(=O)N3CCN(C(=O)[C@]45CC[C@@H](C)[C@H](C)[C@H]4C4=CC[C@@H]6[C@@]7(C)CC[C@H](OC(C)=O)C(C)(C)[C@@H]7CC[C@@]6(C)[C@]4(C)CC5)CC3)c3ccc(=[N+](CC)CC)cc-3oc2c1 | 47 | 137 | 83 | 38 | 47 | 140 | 75 |  |  |  |  | 
CC(=O)O[C@H]1CC[C@]2(C)[C@H]3CC[C@@H]4[C@H]5[C@H](C(C)=O)CC[C@]5(C(=O)N5CCNCC5)CC[C@@]4(C)[C@]3(C)CC[C@H]2C1(C)C | 2700 | 700 | 2400 | 3100 | 3700 | 3900 | 2800 |  |  |  |  | 
CCN(CC)c1ccc2c(-c3ccccc3C(=O)N3CCN(C(=O)[C@]45CC[C@@H](C(C)=O)[C@@H]4[C@H]4CC[C@@H]6[C@@]7(C)CC[C@H](OC(C)=O)C(C)(C)[C@@H]7CC[C@@]6(C)[C@]4(C)CC5)CC3)c3ccc(=[N+](CC)CC)cc-3oc2c1 | 100 | 171 | 99 | 36 | 145 | 131 | 70 |  |  |  |  | 
CC(=O)O[C@H]1CC[C@]2(C)[C@H]3C(=O)C=C4[C@@H]5C[C@@](C)(C(=O)N6CCNCC6)CC[C@]5(C)CC[C@@]4(C)[C@]3(C)CC[C@H]2C1(C)C | 9400 | 8700 | 4500 | 8200 | 10000 | 10500 | 8400 |  |  |  |  | 
C=C(C)[C@@H]1CC[C@]2(C(=O)N3CCNCC3)CC[C@]3(C)[C@H](CC[C@@H]4[C@@]5(C)CC[C@H](OC(C)=O)C(C)(C)[C@@H]5CC[C@]43C)[C@@H]12 | 1500 | 900 | 1000 | 1900 | 2200 | 2200 | 1400 |  |  |  |  | 
CCN(CC)c1ccc2c(-c3ccccc3C(=O)O)c3ccc(=[N+](CC)CC)cc-3oc2c1 [RHODAMINE] | > 30000 | > 30000 | > 30000 | > 30000 | > 30000 | > 30000 | > 30000 |  |  |  |  | 
